According to ChEMBL document CHEMBL3632592, “Identification of Highly Promising Antioxidants/Neuroprotectants Based on Nucleoside 5'-Phosphorothioate Scaffold. Synthesis, Activity, and Mechanisms of Action” (J Med Chem, 2015):
Calls of active or inactive are those of the source. The calls are words filed in the database; no cut-off is given here.

Key:
P2Y purinoceptor 11 = target: T1, P2Y purinoceptor 11 (Homo sapiens, UniProt Q96G91); test: Agonist activity at GFP-tagged human P2Y11R transfected in human 1321N1 cells assessed as increase in intracellular Ca2+ level by fura 2/AM probe-based fluorescence assay; assay type: functional, cell-based
T1 sequence (Q96G91 whole entry): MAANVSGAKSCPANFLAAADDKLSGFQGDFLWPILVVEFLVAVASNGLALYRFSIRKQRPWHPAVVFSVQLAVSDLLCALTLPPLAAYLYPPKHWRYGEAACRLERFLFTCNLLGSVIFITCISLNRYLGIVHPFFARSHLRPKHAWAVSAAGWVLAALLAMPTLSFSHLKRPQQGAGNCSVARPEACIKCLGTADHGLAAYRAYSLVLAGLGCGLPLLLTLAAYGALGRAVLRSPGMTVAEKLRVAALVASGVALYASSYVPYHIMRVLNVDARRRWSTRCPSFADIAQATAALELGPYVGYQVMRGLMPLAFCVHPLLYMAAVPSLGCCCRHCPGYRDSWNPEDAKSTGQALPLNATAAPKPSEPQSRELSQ

P2Y purinoceptor 1 = P2Y purinoceptor 1 (Homo sapiens, UniProt P47900); test: Agonist activity at GFP-tagged human P2Y1R transfected in human 1321N1 cells assessed as increase in intracellular Ca2+ level by fura 2/AM probe-based fluorescence assay; assay type: functional, cell-based
Chain of P2Y purinoceptor 1 (P47900 whole entry): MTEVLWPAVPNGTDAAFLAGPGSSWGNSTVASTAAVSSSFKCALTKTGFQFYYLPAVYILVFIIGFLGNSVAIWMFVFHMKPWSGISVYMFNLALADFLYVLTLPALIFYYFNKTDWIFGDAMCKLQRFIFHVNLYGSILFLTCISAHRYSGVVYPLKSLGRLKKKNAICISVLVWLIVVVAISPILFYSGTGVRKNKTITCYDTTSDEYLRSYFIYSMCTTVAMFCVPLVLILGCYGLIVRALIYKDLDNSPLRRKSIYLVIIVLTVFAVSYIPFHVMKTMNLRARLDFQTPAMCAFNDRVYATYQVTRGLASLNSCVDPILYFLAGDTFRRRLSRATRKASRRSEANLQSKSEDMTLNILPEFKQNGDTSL

PC-12 [1] = test: cells; conditions: Rattus norvegicus, PC-12, 1 h
[2] = Antioxidant activity assessed as inhibition of Fe2+-induced DMPO-OH adduct formation from H2O2 preincubated for 30 secs followed by DMPO/H2O2 addition measured after 150 secs by ESR analysis; assay type: physicochemical
Method in brief: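 Fenton/ESR spin trapping: 1 mM ammonium iron(II) sulfate was added to 5–500 µM compound, then Tris buffer pH 7.4 (final pH 7.2–7.4). After 30 s, 100 mM DMPO and 100 mM H2O2 were added (stock concentrations). The ESR spectrum was recorded 150 s after H2O2, at room temperature. DMPO-OH adduct expressed as % of control containing FeSO4, H2O2 and DMPO only.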

[3] = Antioxidant activity assessed as ABTS radical scavenging activity after 7 mins; assay type: physicochemical
Method in brief: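 ABTS radical cation made from 7 mM ABTS with 2.45 mM persulfate (final), kept in the dark at room temperature 12–16 h. It was then diluted in water pH 7.4 to A734 0.80 and mixed with compound or Trolox standard (final 0–60 µM). A734 was read at 7 min. Percent inhibition plotted against concentration; at least three runs, in triplicate.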

[4] = Metal chelating activity assessed as inhibition of Fe2+-ferrozine complex formation after 10 mins; assay type: physicochemical
Method in brief: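 Competitive ferrozine assay. FeSO4 (final 10 µM) and ferrozine (final 20 µM) are mixed with nucleotide in DDW at final 25–200 µM and agitated 10 min at room temperature. Absorbance of the Fe(II)-ferrozine complex is read at 562 nm with and without compound, and inhibition of complex formation is calculated. Three experiments, mean ± S.D.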

PC-12 [5] = tested on: PC-12
Cerebral cortex neuron [6] = test: Neuroprotective activity against Fe2+-induced oxidative damage in rat primary cortical neurons assessed as cell viability at 0.01 to 25 uM after 24 hrs by MTT assay; assay type: functional, cell-based
Method in brief: (§1)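 Rat (1-day-old) cortical neurons were grown serum-free in DMEM/F12 with B-27 on poly-ornithine, treated with Ara-C and cultured 5 d. Cells were pretreated with nucleotide (0.01–25 µM), then exposed to FeSO4 3 µM final for 24 h. MTT 1 mg/mL was added for 2 h at 37 °C, formazan dissolved in DMSO, A550 read. Viability given as % of vehicle control; three independent experiments in triplicate.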

[7] = Half life of the compound in RPMI-1640 medium at 37 degC by HPLC analysis; assay type: ADME
Method in brief: (§2)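 Nucleotides were incubated in human blood serum or RPMI-1640 at 37 °C for 0.5–24 h. Hydrolysis was followed by the change in HPLC peak integration of each analogue over time, and half-life was derived from this.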

[8] = Half life in human serum at 37 degC by HPLC analysis; assay type: ADME, cell-free; method in brief: as §2
[9] = target: T2, eNPP1 (ectonucleotide pyrophosphatase/phosphodiesterase family member 1) (Homo sapiens, UniProt P22413); test: (§3) Drug metabolism assessed as human eNPP1-mediated compound hydrolysis at 4 mM after 2 hrs by reverse-phase HPLC analysis relative to ATP; assay type: ADME; conditions: human eNPP1 enzyme, read-out: Drug metabolism
T2 sequence (P22413 whole entry): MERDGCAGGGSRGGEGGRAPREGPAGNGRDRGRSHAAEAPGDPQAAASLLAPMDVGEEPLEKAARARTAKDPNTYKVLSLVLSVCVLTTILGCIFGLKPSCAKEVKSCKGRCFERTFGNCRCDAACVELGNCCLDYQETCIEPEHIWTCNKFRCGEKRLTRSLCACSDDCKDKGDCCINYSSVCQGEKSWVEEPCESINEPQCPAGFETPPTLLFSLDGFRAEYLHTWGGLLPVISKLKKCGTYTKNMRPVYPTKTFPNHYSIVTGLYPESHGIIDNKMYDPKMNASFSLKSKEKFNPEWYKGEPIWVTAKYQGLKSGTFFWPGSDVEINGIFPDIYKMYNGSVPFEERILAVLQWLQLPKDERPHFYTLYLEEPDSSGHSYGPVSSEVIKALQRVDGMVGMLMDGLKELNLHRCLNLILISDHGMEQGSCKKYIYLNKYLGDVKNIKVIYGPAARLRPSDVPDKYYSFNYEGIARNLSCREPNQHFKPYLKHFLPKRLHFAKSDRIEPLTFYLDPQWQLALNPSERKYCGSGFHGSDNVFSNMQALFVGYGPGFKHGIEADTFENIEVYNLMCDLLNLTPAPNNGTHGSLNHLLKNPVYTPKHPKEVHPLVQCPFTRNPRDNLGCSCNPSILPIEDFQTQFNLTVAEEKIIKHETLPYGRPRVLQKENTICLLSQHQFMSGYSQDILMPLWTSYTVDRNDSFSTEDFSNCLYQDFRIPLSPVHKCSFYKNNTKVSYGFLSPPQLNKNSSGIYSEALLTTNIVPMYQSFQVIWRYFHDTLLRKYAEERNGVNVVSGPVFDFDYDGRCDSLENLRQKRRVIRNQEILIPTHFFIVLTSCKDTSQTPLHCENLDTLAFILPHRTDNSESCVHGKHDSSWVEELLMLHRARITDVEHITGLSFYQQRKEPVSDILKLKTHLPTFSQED
Method in brief: (§4)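 Human eNPP1 extract (19 µg) was preincubated 3 min at 37 °C in 1 mM CaCl2, 200 mM NaCl, 10 mM KCl, 100 mM Tris pH 8.5, then reaction started with compound (4 mM stock). Stopped after 2 h with ice-cold 1 M perchloric acid, neutralised with KOH, and analysed by RP-HPLC (90% 100 mM TEAA pH 7/10% CH3CN). Degradation from the monophosphate peak after subtracting the acid-only control.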

[10] = Metal chelating activity assessed as inhibition of Fe2+-ferrozine complex formation at 80 uM after 10 mins relative to control; assay type: physicochemical
Method in brief: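 FeSO4 (final 10 µM) was mixed with ferrozine (final 20 µM) and nucleotide (final 25–200 µM) in water and agitated 10 min at room temperature. Fe(II)-ferrozine complex absorbance at 562 nm, measured with versus without compound. Mean of three experiments.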

[11] = Antioxidant activity in human NTERA2 cells assessed as inhibition of Fe2+-induced reactive oxygen species formation at 0.2 uM after 1 hr by DCFH-DA dye-based fluorometric analysis relative to control; assay type: functional; conditions: NTERA2, 1 h
[12] = Neuroprotective activity against Fe2+-induced oxidative damage in rat primary cortical neurons assessed as cell viability after 24 hrs by MTT assay; assay type: functional, cell-based; conditions: Cerebral cortex neuron; method in brief: as §1
[13] = target: T3, Ectonucleotide pyrophosphatase/phosphodiesterase family member 1 (Homo sapiens, UniProt P22413); test: as §3; assay type: ADME; conditions: 2 h, 4000 µM; method in brief: as §4
T3 sequence (P22413 whole entry): T2 sequence (P22413 whole entry)

PC-12 [14] = test: Antioxidant activity in rat PC12 cells assessed as inhibition of Fe2+-induced reactive oxygen species formation at 0.01 to 25 uM after 1 hr by DCFH-DA dye-based fluorometric analysis in presence of P2Y12R antagonist 2-MeS-AMP; assay type: functional, cell-based
Method in brief: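 PC12 cells (DMEM, seeded 24 h) were preincubated 20 min with 50 µM P2Y12 antagonist 2-MeS-AMP. They were then loaded with DCFH-DA, given test compound at 0.01–25 µM, and oxidised with FeSO4 (final 0.16 µM). DCF fluorescence 485/530 nm over 1 h at 37 °C. ROS inhibition compared with no-antagonist control; three independent experiments in triplicate.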

NTERA2 = test: Antioxidant activity in human NTERA2 cells assessed as inhibition of Fe2+-induced reactive oxygen species formation at 0.01 to 25 uM after 1 hr by DCFH-DA dye-based fluorometric analysis in presence of P2Y1R antagonist MRS2179; assay type: functional, cell-based
Method in brief: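 Ntera-2 cells (DMEM, seeded 24 h) were preincubated 20 min with 40 µM P2Y1 antagonist MRS2179. They were then loaded with DCFH-DA and treated with compound at 0.01–25 µM, with oxidation started by FeSO4 (final 0.16 µM). DCF fluorescence 485/530 nm, 1 h at 37 °C. Three independent experiments in triplicate.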

Cerebral cortex neuron [15] = test: Neuroprotective activity against Fe2+-induced morphological changes in rat primary cortical neurons at 0.2 to 100 uM after 24 hrs by light microscopic analysis; assay type: functional, cell-based
Method in brief: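 Primary rat cortical neurons were exposed to 3 µM FeSO4 for 24 h, with compound at 0.2, 5 and 100 µM. Morphology (cell number, extensions, cytoskeleton) was examined by light microscopy at 100×.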

SMILES | EC50 (P2Y purinoceptor 11) [µM] | EC50 (P2Y purinoceptor 1) [µM] | IC50 (PC-12 [1]) [µM] | IC50 [2] [µM] | IC50 [3] [µM] | other results
Nc1nc(Cl)nc2c1ncn2[C@@H]1O[C@H](COP(=O)(S)OP(=O)(O)OP(=O)(O)O)[C@@H](O)[C@H]1O (stereo in doubt; 9A) | 9.1 | 0.73 | 106 | 37 | 25 | –
Cc1c(C)c2c(c(C)c1O)CCC(C)(C(=O)O)O2 (stereo not given) [TROLOX] | – | – | – | – | 18 | IC50 [4]: 150 µM
CSc1nc(N)c2ncn([C@@H]3O[C@H](COP(=O)(O)OP(=O)(O)S)[C@@H](O)[C@H]3O)c2n1 (stereo not given in full) | 0.9 | 0.037 | 12 | 21 | 15 | –
Nc1ncnc2c1ncn2[C@@H]1O[C@H](COP(=O)(O)OP(=O)(O)S)[C@@H](O)[C@H]1O (stereo not given in full) | 32.7 | 1.27 | 20 | 19 | 15 | IC50 [4]: 85 µM
O=C(O)CC(O)(CC(=O)O)C(=O)O [CITRIC ACID] | – | – | – | – | – | IC50 [4]: 300 µM
Nc1nc(Cl)nc2c1ncn2[C@@H]1O[C@H](COP(=O)(O)OP(=O)(O)S)[C@@H](O)[C@H]1O (stereo not given in full) | 1 | 0.09 | 5 | 21 | 13 | –
Nc1nc(Cl)nc2c1ncn2[C@@H]1O[C@H](COP(=O)(S)OP(=O)(O)O)[C@@H](O)[C@H]1O (stereo in doubt; 8A) | 1.4 | 0.03 | 0.2 | 36 | 11 | –
Nc1ncnc2c1ncn2[C@@H]1O[C@H](COP(=O)(O)OP(=O)(O)OP(=O)(O)O)[C@@H](O)[C@H]1O [ADENOSINE TRIPHOSPHATE] | – | – | – | – | 60 | –
Nc1nc(Cl)nc2c1ncn2[C@@H]1O[C@H](COP(=O)(S)OP(=O)(O)O)[C@@H](O)[C@H]1O (stereo in doubt; 8B) | 0.5 | 1.5 | – | 39 | 12 | IC50 (PC-12 [5]): 0.11 µM
O=C(O)CN(CCN(CC(=O)O)CC(=O)O)CC(=O)O [EDETIC ACID] | – | – | – | 54 | – | –
Nc1nc(Cl)nc2c1ncn2[C@@H]1O[C@H](COP(=O)(S)OP(=O)(O)OP(=O)(O)O)[C@@H](O)[C@H]1O (stereo in doubt; 9B) | 1.1 | 0.88 | – | 27 | 24 | IC50 (PC-12 [5]): 100 µM
CSc1nc(N)c2ncn([C@@H]3O[C@H](COP(=O)(S)OP(=O)(O)O)[C@@H](O)[C@H]3O)c2n1 (stereo in doubt; 7B) [listing 1 of 2 here] | – | – | – | – | – | Activity (Cerebral cortex neuron [6]): Active
CSc1nc(N)c2ncn([C@@H]3O[C@H](COP(=O)(S)OP(=O)(O)O)[C@@H](O)[C@H]3O)c2n1 (stereo in doubt; 7A) [listing 1 of 2 here] | 3.2 | 0.0026 | – | 37 | 12.5 | half-life [7]: 15 h; IC50 (PC-12 [5]): 0.08 µM; half-life [8]: 15 h; metabolised at 2 h, 4000 µM [9]: 36.6%; inhibition (INH) [10]: 50%; inhibition at 0.2 µM [11]: 50%; EC50 [12]: 0.04 µM
Nc1ncnc2c1ncn2[C@@H]1O[C@H](COP(=O)(S)OP(=O)(O)O)[C@@H](O)[C@H]1O (stereo in doubt; 6B) | 8.7 | 0.13 | – | 36 | 22 | IC50 (PC-12 [5]): 39 µM
CSc1nc(N)c2ncn([C@@H]3O[C@H](COP(=O)(S)OP(=O)(O)O)[C@@H](O)[C@H]3O)c2n1 (stereo in doubt; 7B) [listing 2 of 2 here] | 1 | 0.017 | – | 38 | 12 | IC50 (PC-12 [5]): 0.6 µM; Drug metabolism [13]: 23.7%
O=C(O)CN(CCN(CC(=O)O)CC(=O)O)CCN(CC(=O)O)CC(=O)O [PENTETIC ACID] | – | – | – | – | – | IC50 [4]: 90 µM
Nc1ncnc2c1ncn2[C@@H]1O[C@H](COP(=O)(S)OP(=O)(O)O)[C@@H](O)[C@H]1O (stereo in doubt; 6A) | 4.5 | 0.08 | 38 | 31 | 20 | half-life [7]: 14.5 h; half-life [8]: 14.5 h
CSc1nc(N)c2ncn([C@@H]3O[C@H](COP(=O)(S)OP(=O)(O)O)[C@@H](O)[C@H]3O)c2n1 (stereo in doubt; 7A) [listing 2 of 2 here] | – | – | – | – | – | inhibition (PC-12 [14]): inactive; inhibition (NTERA2): inactive; Activity (Cerebral cortex neuron [15]): Active
